Measured values of several laboratories.
Each line is one published result; the experiments were not run side by side.
TAOK1: Serine/threonine-protein kinase TAO1 (TAOK1, Homo sapiens, UniProt Q7L7X3)
ADORA3: Adenosine receptor A3 (ADORA3, Homo sapiens, UniProt P0DMS8)
MC3R: Melanocortin receptor 3 (MC3R, Homo sapiens, UniProt P41968)

Structure (SMILES)	target	test	system	setting	endpoint	value
Cc1cc(O)c(-c2ccc([C@@H](C)CN(C)C)cc2)c2c1[nH]c(=O)c1sccc12	Wee1-like protein kinase (WEE1, Homo sapiens, UniProt P30291)	enzyme activity, inhibitor	–	0.1 µM	inhibition	7.11%
COc1ccc2oc(-c3ccc4nc(N)oc4c3)c/c(=N\c3ccccc3NC(=O)CCN)c2c1	Cyclin-dependent kinase 6, with cyclin D3 (CDK6, Homo sapiens, UniProt Q00534)	binding	–	1 µM	remaining binding	98%
C[C@]1(O)CCCN(c2nc(Nc3ccc(S(=O)(=O)N[C@H]4CC[C@H](CN5CCN(c6ccc(C7CCC(=O)NC7=O)cc6F)CC5)CC4)cc3Cl)ncc2C(F)(F)F)C1 (some centres unmarked)	TAOK1	binding, competition with immobilised ligand	–	1 µM	remaining binding	91%
NC/C(=C\F)COc1cccc(Cn2c(=S)[nH]c(=O)c3[nH]cnc32)c1	ADORA3	ligand displacement, radioligand	–	10 µM	inhibition	< 50%
Cc1cc2c(C(N)=O)c(N)n(-c3c(C)ccc(O)c3C)c2nc1C	Serine/threonine-protein kinase B-raf (BRAF, Homo sapiens, UniProt P15056)	enzyme activity, inhibitor, ADP detection	–	0.3704 µM	inhibition	84%
CCCC[C@H](NC(C)=O)C(=O)N[C@@H](C)C(=O)N[C@@H](Cc1c[nH]cn1)C(=O)N[C@@H](Cc1ccccc1)C(=O)N[C@@H](CCCNC(=N)N)C(=O)N[C@H](Cc1c[nH]c2ccccc12)C(=O)N[C@@H](CC(=O)O)C(=O)N[C@@H](CCCNC(=N)N)C(=O)N[C@@H](Cc1ccccc1)C(=O)N[C@@H](C(=O)N1CCC[C@@H]1C(N)=O)C(C)C	MC3R	cAMP, agonist	CHO-K1	–	Emax	100%
C#Cc1cc(-c2cc(Nc3nc(N[C@@H](C)c4ccc(F)cn4)ncc3Cl)n[nH]2)ccc1C=O	Non-receptor tyrosine-protein kinase TYK2 (TYK2, Homo sapiens, UniProt P29597)	enzyme activity, inhibitor	–	0.2 µM	inhibition	67.2%
CCCCC(=O)Nc1ccc(-c2ccc3ncn(CCC)c(=O)c3c2)cn1	Calcium/calmodulin-dependent protein kinase type 1B (PNCK, Homo sapiens, UniProt Q6P2M8)	binding, competition with immobilised ligand	–	0.5 µM	remaining binding	85%
CCN1/C(=C/C(C)=O)Sc2ccc(F)cc21	ADORA3	ligand displacement, radioligand	–	10 µM	inhibition	12.4%
N#Cc1ccc(NC(=O)Nc2ccccc2)cc1	SRSF protein kinase 3 (SRPK3, Homo sapiens, UniProt Q9UPE1)	cell-free assay, competition with immobilised ligand	–	25 µM	remaining binding	9.7%
CC(=O)N[C@@H](CCCNC(=N)N)C(=O)N[C@H]1CSSC[C@@H](C(N)=O)NC(=O)[C@H](Cc2c[nH]c3ccccc23)NC(=O)[C@H](CCCNC(=N)N)NC(=O)[C@@H](Cc2ccccc2)NC(=O)[C@H](Cc2c[nH]cn2)NC(=O)[C@@H](C)NC1=O	MC3R	cAMP, agonist	CHO-K1	–	Emax	88%
Cc1cc(S(=O)(=O)N[C@H]2CC[C@H](CN3CCN(c4ccc(C5CCC(=O)NC5=O)cc4F)CC3)CC2)ccc1Nc1ncc(C(F)(F)F)c(N2CCC[C@](C)(O)C2)n1 (some centres unmarked)	TAOK1	binding, competition with immobilised ligand	–	1 µM	remaining binding	72%
Cc1cc(F)cc2c(CCC(=O)N[C@@H]3C(=O)NC[C@H]3O)c(-c3ccc(F)cc3)[nH]c12	Neuropeptide Y receptor type 1 (NPY1R, Homo sapiens, UniProt P25929)	cell-free assay	–	10 µM	inhibition	1%
C1=C/COCc2cc(ccc2OCCN2CCCC2)Nc2nccc(n2)-c2cccc(c2)COC/1	Protein kinase C delta type (PRKCD, Homo sapiens, UniProt Q05655)	binding	–	0.1 µM	remaining binding	100%
